Experimental data from the EternaBench riboswitch data.

Test system: MS2 coat protein
Assay: apparent Kd, MS2 coat protein; higher = weaker binding; RNA-MaP array; FMN 200 µM where present
Summary of the method: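 Apparent Kd: the median of filtered binding-curve fits from single clusters. Designs were transcribed on Illumina sequencing-chip clusters by stalled E. coli RNA polymerase and titrated with SNAP-549-labelled MS2 coat protein from 0.7 or 1.5 nM, doubling to 3 µM, in 100 mM Tris-HCl pH 7.5, 80 mM KCl, 4 mM MgCl2, BSA, DTT, yeast tRNA and Tween-20. Each series ran without and then with constant ligand, and green signal was normalised to red-channel RNA signal and control-cluster median Fmax.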

[1] = designed as: ON switch for flavin mononucleotide, no ligand
[2] = ligand present: flavin mononucleotide, designed as: ON switch for flavin mononucleotide
[3] = designed as: OFF switch for flavin mononucleotide, no ligand
[4] = ligand present: flavin mononucleotide, designed as: OFF switch for flavin mononucleotide

Sequence	apparent Kd [1] [nM]	apparent Kd [2] [nM]	apparent Kd [3] [nM]	apparent Kd [4] [nM]
UGGUACUAGGGAGGAUAUCGGAAGAUACAUGAGGAUCACCCAUGUUUAAGAAUGCCGAGAGGCAACUAGAAGGCCCUAGUACCU	6.64	6.13	–	–
UGGUACUAGGGAGGAUAUGGGAAGAAACAUGAGGAUCACCCAUGUUUAAGAAUGCCGAGAGGCAACUAGAAGGCCCUAGUACCU	9.75	4.99	–	–
UGGUACUAGGGAGGAUAUGGGAAGACACAUGAGGAUCACCCAUGUUUAAGAAUGCCGAGAGGCAACUAGAAGGCCCUAGUACCU	71.9	7.95	–	–
UGGUACUAGGGAGGAUAUGGGAAGAUACAUGAGGAUCACCCAUGUUUAAGAAUGCCGAAAGGCAACUAGAAGGCCCUAGUACCU	430	19.9	–	–
UGGUACUAGGGAGGAUAUGGGAAGAUACAUGAGGAUCACCCAUGUUUAAGAAUGCCGAGAGGCACCUAGAAGGCCCUAGUACCU	21.1	5.36	–	–
UGGUACUAGGGAGGAUAUGGGAGGAUACAUGAGGAUCACCCAUGUUUAAGAAUGCCGAGAGGCAACUAGAAGGCCCUAGUACCU	919	63.7	–	–
UGGUGAAGUGUAGGAUAUGGAGAUGGGUUUUGGCCAGAAGGACAUGAGGAUCACCCAUGUGGUAGAGGGUUGGUGGUAGCUCCU	–	–	36.2	31.7
UGGUUGGGAGGAUAUCCAAUAUAUGACAUGAGGAUCACCCAUGUUUCCACUCGUACCUCCGGAGAAGGCCCUUCCA	–	–	23.1	22
UGGUUGGGAGGAUAUCCAAUAUAUGACAUGAGGAUCACCCAUGUUUCCACUCGUACCUCCGGAGAAGGCCCUUCCC	–	–	21.7	20.7
UGGUUGUGAGGAUAUACGUUUUUUAACUCUUGUUUUAUACUGUAGAAGGCACAUGAGGAUCACCCAUGUUACGU	–	–	22.4	26
UGUAGGAGCAGAGGAUAUUACAUGAGGAUCACCCAUGUAUGAACCAAUAGCUGGAAACAGCAAUGUAAGAAGGCUGCUCCGACA	–	–	12.2	187
UGUAUGGACAGAGGAUAUACCGAUAGGAUCUACUAUCGAACAAUUCUCACAUGAGGAUCACCCAUGUAGAAGGCUGUCCAUACU	–	–	16	29.5
UGUAUUAACGGAGGAUAUCGAUAUCAAACAUGAGGAUCACCCAUGUUGAGGAUCACCCAUGUCCAUGAGAAGGCUGGCGUACUU	20.8	20.6	–	–
UGUCAUAUAUAGAAGGGUAGUAGGGUUUUACAUGAGGAUCACCCAUGUAUUAUAGGAUAUGUGUAAAGUUAUUAUUAAAGUAAA	–	–	29.1	21.5
UGUCCAUAGCAGAAGGACAUGAGGAUCACCCAUGUAAUCAUACAAAUAAAUGUAGGAUAUGCUAUGGACUAAGAGCGAAAGCUC	–	–	6.24	7.26
UGUCCGAGCAGAGGAUAUUACAUGAGGAUCACCCAUGUAUGAACCAAUAGCUGGAAACAGCAAUGUAAGAAGGCUGCUCCGACA	–	–	12.2	155
UGUCGGAGCAGAGGAUAUAACAUGAGGAUCACCCAUGUAUGAACCAAUAGCUGGAAACAGCAAUGUAAGAAGGCUGCUCCGACA	–	–	5.8	6.69
UGUCGGAGCAGAGGAUAUUACAUGAGGAUCACCCAUGUAAAUGGAAUAAGCUGGAAACAGCAAUGUAAGAAGGCUGCUCCGACA	–	–	70.2	619
UGUCGGAGCAGAGGAUAUUACAUGAGGAUCACCCAUGUAUGAACCAAUAGCUGGAAACAACAAUGUAAGAAGGCUGCUCCGACA	–	–	7.22	38.8
UGUCGGAGCAGAGGAUAUUACAUGAGGAUCACCCAUGUAUGAACCAAUAGCUGGAAACAGCAAUGUAAGAAGGCCGCUCCGACA	–	–	5.82	28.5
UGUCGGAGCAGAGGAUAUUACAUGAGGAUCACCCAUGUAUGAACCAAUAGCUGGAAACAGCAAUGUAAGAAGGCUGCUACGACA	–	–	12.2	153
UGUCGGAGCAGAGGAUAUUACAUGAGGAUCACCCAUGUAUGAACCAAUAGCUGGAAACAGCAAUGUAAGAAGGCUGCUCCGACU	–	–	13	174
UGUCGGAGCAGAGGAUAUUACAUGAGGAUCACCCAUGUAUGAACCAAUAGCUGGAAACAGCAAUGUUAGAAGGCUGCUCCGACA	–	–	5.23	6.86
UGUCGGAGCAGAGGAUAUUACAUGAGGAUCACCCAUGUAUGAACCAAUAGCUGGAAACAGCAUUGUAAGAAGGCUGCUCCGACA	–	–	4.75	12.1
UGUCGGAGCAGAGGAUAUUACAUGAGGAUCACCCAUGUAUGAACUAAUAGCUGGAAACAGCAAUGUAAGAAGGCUGCUCCGACA	–	–	6.27	17.9
UGUCGGAGCAGAGGAUAUUACAUGAGGAUCACCCAUGUAUGAAGCAAUAGCUGGAAACAGCAAUGUAAGAAGGCUGCUCCGACA	–	–	5.7	7
UGUCGGAGCAGAGGAUAUUACAUGAGGAUCACCCAUGUUUGAACCAAUAGCUGGAAACAGCAAUGUAAGAAGGCUGCUCCGACA	–	–	91.2	242

Sequence	apparent Kd [1] [nM]	apparent Kd [2] [nM]	apparent Kd [3] [nM]	apparent Kd [4] [nM]
UGUGCAGAAGGAUAUGCGUAAGCUCGGUGACGAGCAGGUCUACAUGAGGAUCACCCAUGUAGAAGGUCUGUACU	–	–	16.8	17.9
UGUGCAGAAGGAUAUGCGUAAUGGCCGUGAGGCCUAGAUCUACAUGAGGAUCACCCAUGUAGAAGGUCUGUACU	–	–	16.6	16.4
UGUGCGUAUGUGAGGAUAUGCUGGUCCUUGGAUCGGCAGAAGGCACAUGAGGAUCACCCAUGUGGUGUCGUACC	–	–	161	40.4
UGUGCGUAUGUGAGGAUAUGCUGGUCCUUGGCUCGGCAGAAGGCACAUGAGGAUCACCCAUGUGGUGUCGUACU	–	–	108	104
UGUGCGUUGAUCUUCGAUCGGAGUACAUGAGGAUCACCCAUGUAGGAUAUUCAAAGACGCAGAUAGAAGAAGGACAUAGGUUUC	–	–	10.1	11.1
UGUGCGUUGAUCUUCGAUCGUUGUACAUGAGGAUCACCCAUGUAGGAUAUUCUAAGACGCAGAUAGGAGAAGGACAUUGGUUUU	–	–	10.1	17.6
UGUGGGUCAGGAUAUUCUAUUUAUUACAUGAGGAUCACCCAUGUGAAUGGACAAGGGUGUGAAGAAGGGACUUGUG	–	–	876	495
UGUGUGUGGCAGGAUAUGCCGGUCGUAGGACGGGUAGAAGGGUCUACAUGAGGAUCACCCAUGUGGCCGGUUGG	–	–	19.2	18.5
UGUGUGUGGCAGGAUAUGCCGGUCGUUGGACGGGUAGAAGGGUCUACAUGAGGAUCACCCAUGUGGCCGGUUGG	–	–	18.4	20.2
UGUUAAUAUCGAGGAUAUGUCUAGACACAUGAGGAUCACCCAUGUAUGUGUAUAGAAGGCGAUAUUAACAGCAUGUUACAUGCA	36.9	16.9	–	–
UGUUACUAGUAAGGAUAUACUUGCGAUUAGCUUGUAGAAGGUACAGUCUUUUGUAUAACAUGUUUACAUGAGGAUCACCCAUGU	10.7	8.69	–	–
UGUUCUAUGUAGAAGGCCCAUAUCUGUAUUUAGGGAGGAUAUACAUGAGGAUCACCCAUGUGUAGAGCUGGUGGACUGGUCAGC	–	–	13.6	38.9
UGUUGAUAGCAGAAGGACAUGAGGAUCACCCAUGUAAGGAUACAAAUAUAUGUAGGAUAUGCUAUUGACUAAGAGUGAGCGUUC	–	–	8.55	18.9
UGUUGUAUUACAGGAUAUCUAGUAUUUUUAUAUAGAGAAGGGUAUUCACAUGAGGAUCACCCAUGUAUAUACGAGGAAGUUGUG	30.3	32.2	–	–
UGUUGUAUUACAGGAUAUCUAGUAUUUUUUUUUAGAGAAGGGUAUUCACAUGAGGAUCACCCAUGUAUAUACGAGGAAGUUGUG	67.1	71.1	–	–
UGUUGUAUUACAGGAUAUCUAUUAGUUUAAUUUAGAGAAGGGUAUUCACAUGAGGAUCACCCAUGUAUAUACGAGGAAGUUGUG	53	62.2	–	–
UGUUGUAUUACAGGAUAUCUAUUAGUUUUAUUUAGAGAAGGGUAUUCACAUGAGGAUCACCCAUGUAUAUACGAGGAAGUUGUG	57.8	60.3	–	–
UGUUGUAUUACAGGAUAUCUAUUAUUUUAAUUUAGAGAAGGGUAUUCACAUGAGGAUCACCCAUGUAUAUACGAGGAAGUUGUG	52.9	57.2	–	–
UGUUUGCGGCAGGAUAUCCAUCCGCGGUGUGGUGGAGAAGGGCUGACAUGAGGAUCACCCAUGUGCGUCCUGUA	–	–	19.4	27.5
UGUUUUCGAGGAUAUACAUGAGGAUCACCCAUGUGGAUUCACACUGACAGUUCCUUUUGUAGAAGGUGAUAGGC	–	–	124	170
UUAAAUCAUGUAGGAUAUGCAUGGCGAAGCUACGCAGAAGGACAUGAGGAUCACCCAUGUCUCUCCGUCUGCGUACAGACGGAG	–	–	24.6	155
UUAAAUCAUGUAGGAUAUGCAUGGCGAAGCUACGCAGAAGGACAUGAGGAUCACCCAUGUUAUAGCGUCCGAUUAAGGAUGCAA	–	–	91.9	216
UUAAAUCAUGUAGGAUAUGCAUGGCGAAGCUACGCAGAAGGACAUGAGGAUCACCCAUGUUCUAGCUACCGAGAACGGUGGCAA	–	–	19.1	74.1
UUAACUCAUGUAGGAUAUGCAUGGCGAAGCUACGCAGAAGGACAUGAGGAUCACCCAUGUUCUAGCGUCUGAGAACAGAUGCAA	–	–	49.2	400
UUAAGGGACUGAGGAUAUACAUGAAUUAUUUUUGUAGAAGGCAGAUUGUUAGUUUAUUCACUAUACAUGAGGAUCACCCAUGUU	–	–	27.4	20.1
UUAAUAAAGUAAGGAUAUACAUGAGGAUCUCUCGUAGAAGGUACUAUACAUGAGGAUCACCCAUGUGCCGGUCCGUAGACUGGA	387	796	–	–
UUAAUAAUACAAGGAUAUCUAUUGUUCUUAAGACAUACAUGAGGAUCACCCAUGUUAAUAUAUGUAGAGAAGGUGUAUUUUCAG	30.5	22.9	–	–
